Tests used:
[1] = biological target: Voltage-gated L-type calcium channel (Rattus norvegicus, UniProt P22002+Q02485+P27732); experiment: Inhibition of [3H]nitrendipine binding to calcium channels in the rat brain.; format: tissue-based
Rattus norvegicus [2] = organism: Rattus norvegicus; experiment: Concentration required to produce 25% increase in coronary flow; format: functional
Summary of the method: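 Langendorff isolated hearts from male rats (400–600 g), pentobarbital 50 mg/kg ip anesthesia, heparin 2000 units ip; retrograde aortic perfusion with modified Krebs-Henseleit bicarbonate buffer, about 15 mL/min for 2–3 min, then constant 70 mmHg pressure, 37 °C; spontaneously beating. Coronary flow taken as percent change from control; EC25 (25% increase) read graphically from at least two hearts.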

Rattus norvegicus [3] = experiment: Concentration required to produce 25% increase in intraventricular pressure(LV dp/dt); format: functional, Cardiac ventricle
Summary of the method: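 Isolated perfused male rat heart (400–600 g; pentobarbital 50 mg/kg ip, heparin 2000 units ip), Krebs-Henseleit bicarbonate buffer at constant 70 mmHg, 37 °C, spontaneous beating; LV dP/dt expressed as percent change from control; concentration giving a 25% increase (or decrease) in LV dP/dt determined graphically, minimum two hearts.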

Oryctolagus cuniculus = organism: Oryctolagus cuniculus; experiment: The compound was tested for inhibition of potassium depolarized Rabbit aorta; format: functional

Compound | IC50 [1] | IC50 (Oryctolagus cuniculus) | EC25 (Rattus norvegicus [2]) | EC25 (Rattus norvegicus [3])
CCOC(=O)CC1=C(C(=O)OCC)C(c2ccccc2C(F)(F)F)/C(=C(\O)OCC)C(C)=N1 (configuration not stated) | 20 nM |  |  | 
CCOC(=O)[C@@H]1/C(=C/C(=O)c2ccccc2)N=C(C)/C(=C(/O)OCC)[C@H]1c1cccc(Cl)c1Cl | 27.7 nM |  | 200 nM | >300 nM
CCOC(=O)C1=C(C)N=C(/C=C(\O)c2ccccc2)[C@@H](C(=O)OCC)[C@@H]1c1ccccc1 | 912.8 nM |  | 200 nM | 500 nM
COC(=O)C1=C(C)NC(C)=C(C(=O)OC)C1c1ccccc1[N+](=O)[O-] [NIFEDIPINE] |  | 200 nM | 10 nM | 300 nM
CCOC(=O)C1=C(C)N=C(/C=C(\O)OCC)C(C(=O)OCC)C1c1ccccc1C(F)(F)F (configuration not stated) | 346.9 nM |  | <100 nM | >300 nM
CC1=C([N+](=O)[O-])[C@@H](c2ccccc2C(F)(F)F)[C@H](C(=O)c2ccccc2)C(/C=C(\O)c2ccccc2)=N1 | > 1000 nM |  |  | 
CCOC(=O)C1C(/C=C(\O)c2ccccc2)=NC(C)=C(C#N)C1c1ccccc1C(F)(F)F (configuration not stated) | 1021 nM |  | 300 nM | 3000 nM
CCOC(=O)[C@@H]1/C(=C/C(=O)c2ccccc2)N=C(C)/C(=C(/O)OCC)[C@H]1c1ccccc1C(F)(F)F | 296.9 nM |  | <100 nM | >3000 nM
CCOC(=O)C1=C(C)N=C(C2=C(O)c3ccccc3CC2)[C@@H](C(=O)OCC)[C@@H]1c1ccccc1C(F)(F)F | > 1000 nM |  |  | 
CCOC(=O)[C@@H]1C(C2=C(O)c3ccccc3CC2)=NC(C)=C(C#N)[C@H]1c1ccccc1C(F)(F)F | > 1000 nM |  | 1000 nM | >1000 nM
CCOC(=O)CC1=NC(C)=C(C#N)C(c2ccccc2C(F)(F)F)/C1=C(\O)OCC (configuration not stated) | 149.6 nM |  |  | 
CCOC(=O)[C@@H]1/C(=C/C(=O)c2ccncc2)N=C(C)/C(=C(/O)OCC)[C@H]1c1ccccc1C(F)(F)F | 25.5 nM | 3100 nM | 30 nM | >300 nM
CCO/C(O)=C1C(C)=N/C(=C\C(=O)c2ccccc2)[C@@H](C(=O)c2ccccc2)[C@@H]\1c1ccccc1C(F)(F)F | 591.4 nM |  | 380 nM | 1200 nM
CCOC(=O)[C@@H]1/C(=C/C(=O)c2ccccc2Cl)N=C(C)/C(=C(/O)OCC)[C@H]1c1ccccc1C(F)(F)F | > 1000 nM |  |  | 

Continued, in another order:

IC50 [1] | IC50 (Oryctolagus cuniculus) | Compound | EC25 (Rattus norvegicus [2]) | EC25 (Rattus norvegicus [3])
335.8 nM |  | CCOC(=O)[C@@H]1C(/C=C(\O)c2ccccc2)=NC(C)=C([N+](=O)[O-])[C@H]1c1ccccc1C(F)(F)F | 100 nM | >300 nM
413.7 nM |  | CCOC(=O)[C@@H]1/C(=C/C(=O)c2ccc(C)cc2)N=C(C)/C(=C(/O)OCC)[C@H]1c1ccccc1C(F)(F)F | 130 nM | >300 nM
116.7 nM | 150000 nM | CCOC(=O)[C@@H]1/C(=C/C(=O)c2ccc(F)cc2)N=C(C)/C(=C(/O)OCC)[C@H]1c1ccccc1C(F)(F)F | 300 nM | >300 nM
31.1 nM | 17000 nM | CCOC(=O)[C@@H]1/C(=C/C(=O)c2ccccc2)N=C(C)/C(=C(/O)OCC)[C@H]1c1ccccc1[N+](=O)[O-] | 100 nM | 2200 nM
31.7 nM | 2700 nM | CCOC(=O)[C@@H]1/C(=C/C(=O)c2ccc(N(C)C)cc2)N=C(C)/C(=C(/O)OCC)[C@H]1c1ccccc1C(F)(F)F | 200 nM | >300 nM
162.5 nM |  | CCOC(=O)[C@@H]1/C(=C/C(=O)c2ccc(Cl)cc2)N=C(C)/C(=C(/O)OCC)[C@H]1c1ccccc1C(F)(F)F | <100 nM | <100 nM
> 1000 nM |  | CCOC(=O)[C@@H]1C(/C=C(\O)c2ccccc2)=NC2=C(C(=O)CCC2)[C@H]1c1ccccc1C(F)(F)F | 1400 nM | 1500 nM

From ChEMBL document CHEMBL1124189, “2-(2-Aryl-2-oxoethylidene)-1,2,3,4-tetrahydropyridines. Novel isomers of 1,4-dihydropyridine calcium channel blockers” (J Med Chem, 1988)
